The target in test [1] is T1, B1 bradykinin receptor (Homo sapiens, UniProt P46663).
T1 sequence (P46663 whole entry): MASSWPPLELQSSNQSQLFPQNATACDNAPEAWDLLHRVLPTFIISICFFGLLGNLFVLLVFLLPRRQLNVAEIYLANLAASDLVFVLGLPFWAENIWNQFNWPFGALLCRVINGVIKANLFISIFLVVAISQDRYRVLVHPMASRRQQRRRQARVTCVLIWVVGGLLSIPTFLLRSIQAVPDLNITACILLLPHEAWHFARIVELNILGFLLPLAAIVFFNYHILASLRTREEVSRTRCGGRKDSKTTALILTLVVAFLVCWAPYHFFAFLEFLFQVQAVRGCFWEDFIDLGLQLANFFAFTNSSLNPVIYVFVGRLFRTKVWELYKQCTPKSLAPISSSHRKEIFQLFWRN
Briefly: Antagonist activity at human cloned B1 receptor expressed in african green monkey COS7 cells by calcium mobilization assay. It is filed as functional, cell-based, COS-7. The essentials:
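Cos-7 cells (DMEM, 10% FBS, 37 °C, 6% CO2) transiently electroporated with 16 µg human B1 cDNA plus 50 µg aequorin cDNA, plated 12,000 cells/well and used 2–3 days later. Compounds serially diluted from 2 mM DMSO stocks in half-log steps, six concentrations in triplicate. Coelenterazine-loaded cells received compounds in HEPES assay buffer. Read-out was aequorin calcium luminescence, with desArg10HOE140 standards for basal and partial inhibition. Ki reported.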

Test [2] has as its target T1, B1 bradykinin receptor. As to the kind of experiment: Displacement of [3H]desArg from human B1 in human WI 38 cells. The format is cell-based. The method, boiled down:
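WI-38 fibroblasts, 50,000/well, grown overnight and primed with IL-1b 100 units/mL for 3 h to induce B1. Binding used ~1 nM [3H]-desArg10kallidin in HEPES/HBSS pH 7.4 with phenanthroline and bacitracin, 1 h at 4 °C, 0.5% final DMSO. Nonspecific binding was defined with 3 µM desArg10kallidin. Cells washed, SDS-solubilized and scintillation counted; logistic fit gave IC50, converted to Ki, ≥3 determinations.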

Molecules are shown by their SMILES.

On to `CC(C)COc1ccc(CN(CC(=O)NCc2ccccc2Cl)S(=O)(=O)c2ccc(CN3CCN(C)CC3)cc2)cc1Cl`, for which the inhibition constant (Ki) on B1 bradykinin receptor [1] was 0.188 µM; on B1 bradykinin receptor [2], 0.021 µM.
Taken in the same sequence, the figures for `COc1cc(CN(CC(=O)NCc2ccccc2Cl)S(=O)(=O)c2ccc(CN3CCN(C)CC3)cc2)ccc1OCC(C)C` were 0.037 µM and 0.011 µM.
Take `COc1cc(CN(CC(=O)NCc2ccccc2Cl)S(=O)(=O)c2ccc(CN3CCCCC3)cc2)ccc1OCC(C)C`: the Ki at B1 bradykinin receptor [1] was found to be 0.267 µM; at B1 bradykinin receptor [2] it was 0.034 µM.
As for `O=C(O)CCNC(=O)CN(CCOc1cccc(Cl)c1)S(=O)(=O)c1ccc(Cl)cc1Cl`, affinity at B1 bradykinin receptor [2] was put at a Ki of 1.09 µM.
On the same count and under the same terms, then `COc1ccccc1CCNC(=O)CN(CCOc1ccc2c(c1)OCO2)S(=O)(=O)c1ccc(Cl)cc1Cl`, with 0.21 µM.
The molecule `O=C(O)CCNC(=O)CN(CCOc1ccc2c(c1)CCC2)S(=O)(=O)c1ccc(Cl)cc1Cl` registered a Ki at B1 bradykinin receptor [2] of 0.41 µM.
In the case of `COCCCNC(=O)CN(CCOc1ccc2c(c1)CCC2)S(=O)(=O)c1ccc(Cl)cc1Cl`, the Ki at B1 bradykinin receptor [2] turned out to be 1.21 µM.
`CNC(=O)CN(CCOc1ccc2c(c1)CCC2)S(=O)(=O)c1ccc(Cl)cc1Cl` had a Ki on B1 bradykinin receptor [2] of 2.2 µM.
Take `O=C(O)CCNC(=O)CN(CCOc1ccccc1)S(=O)(=O)c1ccc(Cl)cc1Cl`: the inhibition constant Ki at B1 bradykinin receptor [2] turned out to be 13 µM.
Same read-out and setting: then `CC(C)COc1ccc(CN(CC(=O)NCc2ccccc2Cl)S(=O)(=O)c2ccc(CN3CCN(C)CC3)cc2)cc1`, with 0.113 µM.
Consider `COc1cc(CN(CC(=O)NCc2ccccc2Cl)S(=O)(=O)c2ccc(CN3CCOCC3)cc2)ccc1OCC(C)C`, for which the Ki at B1 bradykinin receptor [1] stood at 0.463 µM; at B1 bradykinin receptor [2] it was 0.149 µM.
Take `COc1cc(CN(CC(=O)NCc2ccccc2Cl)S(=O)(=O)c2ccc(CN(C)C)cc2)ccc1OCC(C)C`: the values for the Ki at B1 bradykinin receptor [1] and at B1 bradykinin receptor [2] were 0.497 µM and 0.093 µM, respectively.
The molecule `O=C(O)CCNC(=O)CN(CCOc1ccc2c(c1)OCO2)S(=O)(=O)c1ccc(Cl)cc1Cl` registered a Ki at B1 bradykinin receptor [2] of 1.57 µM.

These data come from ChEMBL document CHEMBL1139266, “Sulfonamido-aryl ethers as bradykinin B1 receptor antagonists” (Bioorg Med Chem Lett, 2009).
